Calls of active or inactive are those of the source. No cut-off for these calls is given here.
How the values were obtained:
Rattus norvegicus [1] = species: Rattus norvegicus; test: Inhibitory activity against 48/80 induced release of Histamine from isolated rat peritoneal mast cells at a dose of 10e-3 mol; Inactive; type: functional, cell-based
Method in brief: (§1)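 Rat peritoneal cells (~10% mast cells) collected by lavage with Tris-HCl-buffered (10 mmol, pH 7.4) salt solution. The reaction was stopped on ice. Histamine was measured by o-phthalaldehyde fluorometry in duplicate, expressed as % of total minus spontaneous release, with % inhibition taken versus 48/80 alone.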

Rattus norvegicus [2] = species: Rattus norvegicus; test: Inhibitory activity against 48/80 induced release of Histamine from isolated rat peritoneal mast cells at a dose of 10e-3 mol; type: functional; method in brief: as §1
Rattus norvegicus [3] = species: Rattus norvegicus; test: Inhibitory activity against 48/80 induced release of Histamine from isolated rat peritoneal mast cells at a dose of 2*10e-4 mol; type: functional; method in brief: as §1
Rattus norvegicus [4] = species: Rattus norvegicus; test: Inhibitory activity against 48/80 induced release of Histamine from isolated rat peritoneal mast cells at a dose of 5*10e-4 mol; type: functional; method in brief: as §1
Rattus norvegicus [5] = species: Rattus norvegicus; test: Inhibitory activity against 48/80 induced release of Histamine from isolated rat peritoneal mast cells at a dose of 5*10e-4 mol; Inactive; type: functional, cell-based
Rattus norvegicus [6] = species: Rattus norvegicus; test: (§2) Inhibitory activity on the compound 48/80 induced release of Histamine from isolated rat peritoneal mast cells at a dose of 5*10e-4 mol; type: functional; method in brief: as §1
Rattus norvegicus [7] = species: Rattus norvegicus; test: Inhibitory activity on the compound 48/80 induced release of Histamine from isolated rat peritoneal mast cells at a dose of 10e-3 mol; type: functional; method in brief: as §1
Rattus norvegicus [8] = species: Rattus norvegicus; test: Inhibitory activity on the compound 48/80 induced release of Histamine from isolated rat peritoneal mast cells at a dose of 2*10e-4 mol; type: functional; method in brief: as §1
Rattus norvegicus [9] = species: Rattus norvegicus; test: Inhibitory activity on the compound (in 0.5% CMC solution) 48/80 induced release of Histamine rat mast cell degranulation at a dose of 0.25micorg/mL, incubated for 15 min at 37 degree C; type: functional
Method in brief: (§3)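 Harvested rat peritoneal mast cells were preincubated 15 min at 37 °C with test compound suspended in 0.5% CMC (final 10^-3 mol/L). Degranulation was scored by inverted phase-contrast microscopy, counting >100 mast cells. % inhibition = 100[1 − (X − Z)/(Y − Z)], where Z corrects for degranulation in control medium.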

Rattus norvegicus [10] = species: Rattus norvegicus; test: Inhibitory activity of histamine release at 2*10e-3 mol; type: functional
Rattus norvegicus [11] = species: Rattus norvegicus; test: Inhibitory activity (10e-3 mol/L) against 48/80 induced rat mast cell degranulation at a dose of 0.25ug/mL, incubated for 15 min at 37 degree C; type: functional; method in brief: as §3
Rattus norvegicus [12] = species: Rattus norvegicus; test: as §2; type: functional; method in brief: as §1; remark: listed apart in the source
Rattus norvegicus [13] = species: Rattus norvegicus; test: Inhibitory activity on compound (in 0.5% CMC solution) 48/80 induced rat mast cell degranulation at a dose of 0.25micorg/mL, incubated for 15 min at 37 degree C; type: functional; method in brief: as §3

| Structure (SMILES) | Inhibition (Rattus norvegicus [2]) | Inhibition (Rattus norvegicus [4]) | inhibition (Rattus norvegicus [5]) | further results |
| --- | --- | --- | --- | --- |
| CN1CCC(CO)(c2ccccc2)CC1 | – | – | – | inhibition (Rattus norvegicus [1]): inactive |
| O=C([O-])c1cc(=O)c2c(OCC(O)COc3cccc4oc(C(=O)[O-])cc(=O)c34)cccc2o1.[Na+].[Na+] [CROMOLYN SODIUM] | 80% | 58% | – | Inhibition (Rattus norvegicus [3]): 31% |
| C=CCN1CCC2(CC1)Cc1ccccc1C(=O)O2 | – | – | inactive | – |
| CCCCCCCN1CCC2(CC1)Cc1ccccc1C(=O)O2.Cl | – | – | – | Inhibition (Rattus norvegicus [6]): 100%; Inhibition (Rattus norvegicus [7]): 100%; Inhibition (Rattus norvegicus [8]): 64% |
| Cl.O=C1OCC2(CCN(Cc3ccccc3)CC2)c2ccccc21 | – | – | – | Inhibition (Rattus norvegicus [6]): 31%; Inhibition (Rattus norvegicus [3]): 5% |
| CN(CCC1(C)COCc2ccccc21)Cc1ccccc1 (centres undefined) | – | – | – | Inhibition (Rattus norvegicus [9]): -8% |
| Cl.O=C1OC2(CCN(CCc3ccccc3)CC2)Cc2ccccc21 | 86% | 6% | – | – |
| CCOC(=O)C1c2ccccc2C(=O)OC12CCN(Cc1ccccc1)CC2.Cl (centres undefined) | 84% | 12% | – | – |
| CC(C)CN1CCC2(CC1)Cc1ccccc1C(=O)O2 | – | – | inactive | – |
| OCC1(c2ccccc2)CCN(CCc2ccccc2)CC1 | 49% | – | – | – |
| CN1CCC2(CC1)Cc1ccccc1C(=O)O2 | – | – | inactive | – |
| C[N+]1(Cc2ccccc2)CCC2(CC1)Cc1ccccc1C(=O)O2.[I-] (centres undefined) | – | – | – | Inhibition (Rattus norvegicus [10]): 28% |
| CN1CCC2(CC1)COC(=O)c1ccccc12 | – | – | inactive | – |
| O=C1OC2(CCNCC2)Cc2ccccc21 | – | – | inactive | – |
| Cl.O=C1OC2(CCN(c3ccccc3)CC2)Cc2ccccc21 | – | – | – | Inhibition (Rattus norvegicus [11]): 29.1% |
| CCCCCCCCCCN1CCC2(CC1)Cc1ccccc1C(=O)O2 | – | – | – | inhibition (Rattus norvegicus [12]): inactive |

| Structure (SMILES) | Inhibition (Rattus norvegicus [2]) | Inhibition (Rattus norvegicus [4]) | inhibition (Rattus norvegicus [5]) | further results |
| --- | --- | --- | --- | --- |
| O=C1OC2(CCN(C3CCCCC3)CC2)Cc2ccccc21 | – | – | inactive | – |
| Cl.O=C1OC2(CCN(Cc3ccccc3)CC2)Cc2ccccc21 | 76% | 40% | – | Inhibition (Rattus norvegicus [9]): 94.5%; Inhibition (Rattus norvegicus [3]): 20% |
| C=CCN1CCC2(CC1)OC(=O)c1ccccc1C2C(=O)OCC (centres undefined) | – | – | inactive | – |
| O=C1OCC2(CCN(CCc3ccccc3)CC2)c2ccccc21 | 100% | 94% | – | Inhibition (Rattus norvegicus [3]): 15% |
| CCOC(=O)C1c2ccccc2C(=O)OC12CCN(C)CC2 (centres undefined) | – | – | inactive | – |
| CCCCCCN1CCC2(CC1)Cc1ccccc1C(=O)O2.Cl | – | 67% | – | Inhibition (Rattus norvegicus [3]): 32% |
| Cl.O=C1OC2(CCN(CCCc3ccccc3)CC2)Cc2ccccc21 | 85% | 18% | – | Inhibition (Rattus norvegicus [3]): 5% |
| Cl.c1ccc(CCN2CCC3(CC2)COCc2ccccc23)cc1 | 100% | 96% | – | Inhibition (Rattus norvegicus [3]): 28% |
| OCC1(c2ccccc2)CCN(Cc2ccccc2)CC1 | – | – | – | inhibition (Rattus norvegicus [1]): inactive |
| Cl.O=C1OC2(CCN(CC3CCCCC3)CC2)Cc2ccccc21 | 83% | 47% | – | – |
| CCCCCN1CCC2(CC1)Cc1ccccc1C(=O)O2.Cl | 79% | 35% | – | Inhibition (Rattus norvegicus [3]): 23% |
| CCCCN1CCC2(CC1)Cc1ccccc1C(=O)O2.Cl | 85% | 43% | – | Inhibition (Rattus norvegicus [3]): 18% |
| O=C1OC2(CCC(Cc3ccccc3)CC2)Cc2ccccc21 (centres undefined) | – | – | – | Inhibition (Rattus norvegicus [13]): 52% |
| CN1CCC2(CC1)COCc1ccccc12 | – | – | inactive | – |
| CCCCCCCCN1CCC2(CC1)Cc1ccccc1C(=O)O2 | – | – | – | inhibition (Rattus norvegicus [12]): inactive |
| CCCN1CCC2(CC1)Cc1ccccc1C(=O)O2 | – | – | inactive | – |

Reference: ChEMBL document CHEMBL1121901, “Synthesis and structure-activity relationship of spiro[isochromanpiperidine] analogues for inhibition of histamine release” (1981)
